The structures appear in SMILES notation. Activity calls are given as the source filed them. The rule behind the calls is not given here. Where only a bound is given, the exact number is not on record here.

The target of one series is Carbonic anhydrase 9 (Homo sapiens, UniProt Q16790). As to the kind of experiment: Inhibition of recombinant human CA9 pre-incubated for 15 mins by phenol red dye based stopped flow CO2 hydration assay.
For a further series, the target named is Carbonic anhydrase 12 (Homo sapiens, UniProt O43570). Put plainly: Inhibition of recombinant human CA12 pre-incubated for 15 mins by phenol red dye based stopped flow CO2 hydration assay.
Chain of Carbonic anhydrase 12 (O43570 whole entry): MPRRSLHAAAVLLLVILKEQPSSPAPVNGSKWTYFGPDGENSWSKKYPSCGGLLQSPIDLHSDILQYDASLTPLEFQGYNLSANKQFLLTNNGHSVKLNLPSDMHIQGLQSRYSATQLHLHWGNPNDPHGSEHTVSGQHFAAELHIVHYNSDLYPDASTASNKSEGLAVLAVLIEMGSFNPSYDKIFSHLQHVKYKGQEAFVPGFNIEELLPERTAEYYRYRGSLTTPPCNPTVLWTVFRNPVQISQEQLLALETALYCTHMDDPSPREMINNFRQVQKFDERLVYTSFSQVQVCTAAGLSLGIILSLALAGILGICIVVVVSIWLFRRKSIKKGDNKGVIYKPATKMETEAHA
In another series the target is Carbonic anhydrase 2 (Homo sapiens, UniProt P00918). Put plainly: Inhibition of recombinant human CA2 pre-incubated for 15 mins by phenol red dye based stopped flow CO2 hydration assay.
The next series addresses Carbonic anhydrase 4 (Homo sapiens, UniProt P22748). As to the kind of experiment: Inhibition of recombinant human CA4 pre-incubated for 15 mins by phenol red dye based stopped flow CO2 hydration assay.
The target of another series is Carbonic anhydrase 1 (Homo sapiens, UniProt P00915). As to the kind of experiment: Inhibition of recombinant human CA1 pre-incubated for 15 mins by phenol red dye based stopped flow CO2 hydration assay.
Chain of Carbonic anhydrase 1 (P00915 whole entry): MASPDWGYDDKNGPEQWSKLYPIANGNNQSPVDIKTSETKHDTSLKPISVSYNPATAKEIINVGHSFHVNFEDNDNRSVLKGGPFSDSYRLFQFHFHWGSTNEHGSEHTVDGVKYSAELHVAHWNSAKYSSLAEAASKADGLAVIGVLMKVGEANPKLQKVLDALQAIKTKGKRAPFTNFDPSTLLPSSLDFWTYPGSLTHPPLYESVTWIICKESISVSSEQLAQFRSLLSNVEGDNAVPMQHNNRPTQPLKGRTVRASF
Series [1] has as its system Rattus norvegicus. As to the kind of experiment: Antinociceptive activity against complete freund's adjuvant-induced arthritic Sprague-Dawley rat model assessed as reduction in spontaneous pain by measuring difference in weight tolerance on contralateral and ipsilateral paw at 13.23 mg/kg, po administered as single dose starting from day 14 post CFA injection and measured after 15 to 30 mins by Incapacitance test. The class given is functional, organism-based. Particulars: time 15-30 min. A digest of the protocol: (§1)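 Sprague Dawley rats 200–250 g, CFA 50 μL intra-articular into left tibiotarsal joint on day 0 (saline controls). On day 14, single oral dose in 1% CMC (hybrids 1, 10, 30 mg/kg; single agents 13.23 or 17.71 mg/kg). Incapacitance apparatus, rats on hind paws on 65° inclined plane; Δ weight = contralateral minus ipsilateral load over time; 8 rats, two experimental sets, mean (SEM).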

Series [2] has as its system Liver. As to the kind of experiment: Induction of H2S release in rat liver microsomes assessed as half life of H2S release at 150 uM incubated for 90 mins by methylene blue based UV-Vis spectrophotometer analysis. The class given is functional. To be noted: Homogenate, in the assay text read “rat liver homogenate” for “rat liver microsomes”. The essentials:
(§2)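 Rat liver homogenized 1/20 w/v in ice-cold 50 mM potassium phosphate pH 7.4, diluted further 1:10; compound 150 μM final (30 mM DMSO stock) in airtight vials at 37 °C, 0–90 min. H2S trapped with zinc acetate, proteins precipitated with TCA, then N,N-dimethyl-p-phenylenediamine/FeCl3; methylene blue A667 after 30 min at 25 °C; Na2S calibration 1–250 μM; compound-free baseline; triplicate.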

Series [3] concerns Liver. As to the kind of experiment: Induction of H2S release in rat liver microsomes at 150 uM incubated for 90 mins by methylene blue based UV-Vis spectrophotometer analysis. Particulars: Homogenate, in the assay text read “rat liver homogenate” for “rat liver microsomes”. Type of series: functional. The essentials: as §2
For series [4], the system named is Rattus norvegicus. Put plainly: Antinociceptive activity against complete freund's adjuvant-induced arthritic Sprague-Dawley rat model assessed as increase in weight tolerated on ipsilateral paw at 13.23 mg/kg, po administered as single dose starting from day 14 post CFA injection and measured after 15 to 45 mins by Paw pressure test. The class given is functional, organism-based. Particulars: time lower 15.0 min, time upper […].

For series [5], the system named is Liver. As to the kind of experiment: Induction of H2S release in rat liver microsomes assessed as Cmax of H2S release at 150 uM measured after 20 mins by methylene blue based UV-Vis spectrophotometer analysis. The class given is functional. Particulars: Homogenate, in the assay text read “rat liver homogenate” for “rat liver microsomes”. A digest of the protocol:
as §2

Series [6] can be described thus: Toxicity in Sprague-Dawley rat model of complete freund's adjuvant-induced arthritis assessed as effect on autonomical parameters at 30 mg/kg, po measured for 24 hrs by Irwin test. Type of series: organism-based. To be noted: in vivo. A digest of the protocol: (§3)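 Single oral 30 mg/kg dose (1% CMC suspension) in CFA-arthritic Sprague Dawley rats; animals observed 24 h. Irwin screen in individual transparent cage scoring 26 autonomic, behavioral and neurological parameters; some signs recorded as present/absent, skin colour qualitatively, others semiquantitatively on observer scales (0 to +4, −4 to 0, or −4 to +4).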

The test system of series [7] is Liver. Put plainly: Induction of H2S release in rat liver microsomes assessed as Cmax of H2S release at 150 uM measured after 90 mins by methylene blue based UV-Vis spectrophotometer analysis. Type of series: functional. To be noted: Homogenate, in the assay text read “rat liver homogenate” for “rat liver microsomes”. A digest of the protocol: as §2
Series [8] has as its system Rattus norvegicus. As to the kind of experiment: Antinociceptive activity against complete freund's adjuvant-induced arthritic Sprague-Dawley rat model assessed as reduction in mechanical hyperalgesia induced hypersensitivity at 10 to 30 mg/kg, po administered as single dose starting from day 14 post CFA injection and measured upto 75 mins by Paw pressure test. Type of series: functional, organism-based. Particulars: dose 10-30 mg/kg.

In series [9] the test system is Rattus norvegicus. As to the kind of experiment: Antinociceptive activity against complete freund's adjuvant-induced arthritic Sprague-Dawley rat model assessed as increase in weight tolerated on ipsilateral paw at 10 to 30 mg/kg, po administered as single dose starting from day 14 post CFA injection and measured after 15 to 45 mins by Paw pressure test. To be noted: dose 10-30 mg/kg, time lower 15.0 min, time upper […]. The class given is functional, organism-based.

Series [10] can be described thus: Toxicity in Sprague-Dawley rat model of complete freund's adjuvant-induced arthritis assessed as effect on neurological parameters at 30 mg/kg, po measured for 24 hrs by Irwin test. The class given is organism-based. Particulars: in vivo. A digest of the protocol: as §3
Series [11] has as its system Rattus norvegicus. Put plainly: Antinociceptive activity against complete freund's adjuvant-induced arthritic Sprague-Dawley rat model assessed as reduction in spontaneous pain by measuring difference in weight tolerance on contralateral and ipsilateral paw administered orally as single dose starting from day 14 post CFA injection and measured after 30 to 45 mins by Incapacitance test. The class given is functional, organism-based. Particulars: dose 1-30 mg/kg, route po, time lower 30.0 min, time upper […], DDE = dose-dependent effect. A digest of the protocol: as §1

A short description of series [12]: Toxicity in Sprague-Dawley rat model of complete freund's adjuvant-induced arthritis assessed as effect on behavioral parameters at 30 mg/kg, po measured for 24 hrs by Irwin test. Type of series: organism-based. To be noted: in vivo. The essentials:
as §3

For series [13], the system named is Rattus norvegicus. As to the kind of experiment: Antinociceptive activity against complete freund's adjuvant-induced arthritic Sprague-Dawley rat model assessed as reduction in mechanical hyperalgesia induced hypersensitivity administered orally as single dose starting from day 14 post CFA injection and measured upto 75 mins by Paw pressure test. Type of series: functional, organism-based. To be noted: dose 1-30 mg/kg, route po, DDE = dose-dependent effect.

Series [14] relates to Rattus norvegicus. Put plainly: Antinociceptive activity against complete freund's adjuvant-induced arthritic Sprague-Dawley rat model assessed as reduction in spontaneous pain by measuring difference in weight tolerance on contralateral and ipsilateral paw at 10 mg/kg, po administered as single dose starting from day 14 post CFA injection and measured upto 75 mins by Incapacitance test. Type of series: functional, organism-based. A digest of the protocol:
as §1

Chain of Carbonic anhydrase 4 (P22748 whole entry): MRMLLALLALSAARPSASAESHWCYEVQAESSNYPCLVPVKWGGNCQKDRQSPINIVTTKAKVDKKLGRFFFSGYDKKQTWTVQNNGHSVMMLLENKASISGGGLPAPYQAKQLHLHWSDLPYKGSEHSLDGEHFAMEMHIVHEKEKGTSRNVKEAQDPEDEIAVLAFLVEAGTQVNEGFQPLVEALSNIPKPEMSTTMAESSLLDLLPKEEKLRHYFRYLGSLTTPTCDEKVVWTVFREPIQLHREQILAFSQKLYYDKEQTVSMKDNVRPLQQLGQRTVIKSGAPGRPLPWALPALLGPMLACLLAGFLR

For `COc1ccc(CN(CCc2ccc(S(N)(=O)=O)cc2)C(=O)c2ccc(-c3cssc3=S)cc2)cc1OC`, the Ki came out at 18.6 nM at Carbonic anhydrase 9, 8.9 nM at Carbonic anhydrase 12, 218 nM at Carbonic anhydrase 2 and 293 nM at Carbonic anhydrase 4.
As to `NS(=O)(=O)c1ccc(CCN(Cc2ccc(F)cc2)C(=O)c2ccc(-c3cssc3=S)cc2)cc1`, the Ki at Carbonic anhydrase 9 is 46.3 nM; at Carbonic anhydrase 1 it was 5320 nM; at Carbonic anhydrase 12, 65.3 nM; at Carbonic anhydrase 2 it was 600 nM; on Carbonic anhydrase 4, over 10000 nM.
In the case of `O=C(O)c1ccc(-c2cssc2=S)cc1`, the outcome in the series on Rattus norvegicus [1], with Liver [3] and in the series with Rattus norvegicus [4] was Active. The T1/2 in the series on Liver [2] was found to be 3.1 min. In addition, the Cmax in the series on Liver [5] turned out to be 12.1 µM.
For `NS(=O)(=O)c1ccc(CCN(Cc2ccccc2)C(=O)c2ccc(-c3cssc3=S)cc2)cc1`, the Ki on Carbonic anhydrase 9 was 43 nM; on Carbonic anhydrase 12 it was 9.7 nM; at Carbonic anhydrase 2, 480 nM; on Carbonic anhydrase 4 it was 4340 nM.
With `COc1ccc(CN(CCc2ccc(S(N)(=O)=O)cc2)C(=O)c2ccc(-c3cssc3=S)cc2)cc1`, the inhibition constant Ki at Carbonic anhydrase 9 was determined as 50.3 nM; at Carbonic anhydrase 1 it was 2210 nM; on Carbonic anhydrase 12 it was 76.4 nM; on Carbonic anhydrase 2, 589 nM; at Carbonic anhydrase 4, 1590 nM.
Regarding `N#Cc1ccc(CN(CCc2ccc(S(N)(=O)=O)cc2)C(=O)c2ccc(-c3cssc3=S)cc2)cc1`, the Ki at Carbonic anhydrase 9 was 40.3 nM; at Carbonic anhydrase 1 it was over 10000 nM; at Carbonic anhydrase 12 it was 8.8 nM; at Carbonic anhydrase 2, 4830 nM; on Carbonic anhydrase 4, 46.2 nM.
For `CSc1ccc(CN(CCc2ccc(S(N)(=O)=O)cc2)C(=O)c2ccc(-c3cssc3=S)cc2)cc1`, the Ki on Carbonic anhydrase 9 was determined as 46.2 nM; at Carbonic anhydrase 1 it was 7210 nM; at Carbonic anhydrase 12 it was 8.4 nM; at Carbonic anhydrase 2 it was 9650 nM; on Carbonic anhydrase 4, 404 nM. Moreover, the Activity entry was “Non-Toxic” in series [6], “Non-Toxic” in series [10], “Dde” in the series on Rattus norvegicus [11] and “Non-Toxic” in [12]. Further, in the series with Liver [7], the Cmax came out at 7.9 µM. In addition, in the series with Liver [2], the T1/2 was 4.3 min. Also, the result in the series on Liver [3], in the series on Rattus norvegicus [8] and in the series on Rattus norvegicus [9] was Active.
Take `NS(=O)(=O)c1ccc(CCN(CCc2ccccc2)C(=O)c2ccc(-c3cssc3=S)cc2)cc1`: the Ki at Carbonic anhydrase 9 came to 126 nM; at Carbonic anhydrase 1, 4390 nM; on Carbonic anhydrase 12, 9.6 nM; at Carbonic anhydrase 2 it was 661 nM; on Carbonic anhydrase 4, 243 nM.
Turning to `NS(=O)(=O)c1ccc(CCN(Cc2csc3ccccc23)C(=O)c2ccc(-c3cssc3=S)cc2)cc1`, the inhibitory constant (Ki) is 2.4 nM on Carbonic anhydrase 9; over 10000 nM at Carbonic anhydrase 1; 8 nM on Carbonic anhydrase 12; 2480 nM on Carbonic anhydrase 2; 48 nM at Carbonic anhydrase 4. The Activity entry is “Non-Toxic” in series [6], “Non-Toxic” in [10], “Dde” in the series on Rattus norvegicus [11] and “Non-Toxic” in [12]. In addition, the Cmax in the series with Liver [7] amounted to 7.9 µM. Also, the T1/2 in the series on Liver [2] came to 4.3 min. Also, the outcome with Liver [3], in the series on Rattus norvegicus [8] and in the series with Rattus norvegicus [9] was Active.
As to `N#CCCN(CCc1ccc(S(N)(=O)=O)cc1)C(=O)c1ccc(-c2cssc2=S)cc1`, the Ki turned out to be 28.7 nM at Carbonic anhydrase 9; 429 nM at Carbonic anhydrase 1; 9.1 nM on Carbonic anhydrase 12; 60.4 nM at Carbonic anhydrase 2; 523 nM on Carbonic anhydrase 4.
On the same counts, the results for `CN(C)c1ccc(CN(CCc2ccc(S(N)(=O)=O)cc2)C(=O)c2ccc(-c3cssc3=S)cc2)cc1` are 22.7 nM, 4260 nM, 9.5 nM, 995 nM and 3410 nM.
Taken in the same sequence, the figures for `NS(=O)(=O)c1ccc(CCN(Cc2ccc(Br)cc2)C(=O)c2ccc(-c3cssc3=S)cc2)cc1` were 19.1 nM, 7700 nM, 12.9 nM, 3660 nM and 1040 nM.
On the same counts, the results for `NS(=O)(=O)c1ccc(CCN(Cc2ccc(Cl)cc2)C(=O)c2ccc(-c3cssc3=S)cc2)cc1` are 24 nM, 5510 nM, 9.8 nM, 2970 nM and 430 nM.
For `COc1cc([N+](=O)[O-])ccc1CN(CCc1ccc(S(N)(=O)=O)cc1)C(=O)c1ccc(-c2cssc2=S)cc1`, the Ki on Carbonic anhydrase 9 was found to be 4.1 nM; at Carbonic anhydrase 1 it was 6700 nM; on Carbonic anhydrase 12, 7.7 nM; on Carbonic anhydrase 2, 2950 nM; on Carbonic anhydrase 4, 4090 nM. In addition, the Activity result in series [6] was “Non-Toxic”; with Rattus norvegicus [13], “Dde”; in series [10] it was “Non-Toxic”; with Rattus norvegicus [11] it was “Dde”; in series [12], “Non-Toxic”. Besides, the Cmax in the series on Liver [7] was found to be 7.9 µM. In addition, the T1/2 with Liver [2] was 4.3 min. For the same compound, in the series on Liver [3], the result was Active.
Consider `NS(=O)(=O)c1ccc(CCNCc2cccc3ccccc23)cc1`, for which, on Carbonic anhydrase 9, the Ki turned out to be 45.3 nM.
Turning to `NS(=O)(=O)c1ccc(CCN(Cc2ccc([N+](=O)[O-])cc2)C(=O)c2ccc(-c3cssc3=S)cc2)cc1`, the Ki at Carbonic anhydrase 9 is 36.6 nM; on Carbonic anhydrase 1, 7450 nM; at Carbonic anhydrase 12, 32.9 nM; on Carbonic anhydrase 2 it was 919 nM; on Carbonic anhydrase 4, over 10000 nM.
On to `NS(=O)(=O)c1ccc(CCN(Cc2cccc3ccccc23)C(=O)c2ccc(-c3cssc3=S)cc2)cc1`, for which the Ki is 15.6 nM at Carbonic anhydrase 9; over 10000 nM on Carbonic anhydrase 1; 7 nM at Carbonic anhydrase 12; 4460 nM on Carbonic anhydrase 2; 244 nM on Carbonic anhydrase 4. In addition, the Activity result in series [6], in series [10] and in [12] was “Non-Toxic” in each case. The Cmax in the series with Liver [7] stood at 7.9 µM. For the same compound, in the series with Liver [2], the T1/2 stood at 4.3 min. Moreover, the outcome in the series on Liver [3], in the series on Rattus norvegicus [8], in the series on Rattus norvegicus [9] and with Rattus norvegicus [14] was Active.
